The results in this text go back to ChEMBL document CHEMBL4351008, “Discovery of novel pyrimidine-based benzothiazole derivatives as potent cyclin-dependent kinase 2 inhibitors with anticancer activity” (Eur J Med Chem, 2019).

The term IC50 denotes the concentration needed to halve the response being measured. Low readings indicate greater potency, high ones weaker potency. What is called inhibition is how much of the control response was suppressed. Higher therefore signals a response far below the control.

SMILES strings stand for the structures.

The subject of assay [1] is HCT-116. Nature of the assay: Antiproliferative activity against human HCT116 cells incubated for 48 hrs by MTT assay. It is filed as functional, cell-based. Particulars: HCT-116, 48 h. The essentials: (§1)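 Cells kept at 37 °C in humidified 5% CO2: MDA-MB-231, MCF-7, HeLa and HCT116 in RPMI-1640; PC-3 in DMEM/F12; both media had 10% FBS. Compounds came from 60 mM DMSO stocks diluted in medium. At 70–80% confluence, cells got fresh medium with compound for 48 h at 37 °C, with 0.1% DMSO as negative control. MTT (5 mg/mL stock) was added for 4 h, and formazan was dissolved in DMSO and read at 570 nm. % inhibition was taken relative to control, IC50 was fitted, and data are mean ± SD of three independent experiments in duplicate.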
A general note: Tetrazolium dyes change colour on reduction, which living cells bring about.

The subject of assay [2] is MDA-MB-231. Nature of the assay: Antiproliferative activity against human MDA-MB-231 cells incubated for 48 hrs by MTT assay. It is filed as functional, cell-based. Particulars: MDA-MB-231, 48 h. Put shortly:
as §1

For assay [3], the system named is MCF7. Put plainly: Antiproliferative activity against human MCF7 cells incubated for 48 hrs by MTT assay. It is filed as functional, cell-based. Particulars: MCF7, 48 h. The essentials: as §1
The subject of assay [4] is HeLa. Put plainly: Antiproliferative activity against human HeLa cells incubated for 48 hrs by MTT assay. Format: functional, cell-based. The essentials:
as §1

Assay [5] has as its system PC-3. Put plainly: Antiproliferative activity against human PC3 cells incubated for 48 hrs by MTT assay. Format: functional, cell-based. Particulars: PC-3, 48 h. Put shortly: as §1
In assay [6] the target is CDK2/Cyclin A2 (Homo sapiens, UniProt P24941). Put plainly: Inhibition of CDK2/cyclin A2 (unknown origin) using histone H1 and ATP as substrate incubated for 40 mins by kinase-glo luminescence assay. Format: protein-complex assay. For orientation: In Kinase-Glo more light means more ATP remaining.
In assay [7] the target is CDK2/Cyclin A2 (Homo sapiens) (UniProt P24941+P20248). Put plainly: Inhibition of CDK2/cyclin A2 (unknown origin) using histone H1 and ATP as substrate at 1 uM incubated for 40 mins by kinase-glo luminescence assay relative to control. Format: protein-complex assay. The essentials: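 Recombinant CDK2/cyclin A2 (0.2 µg/mL) was run with 0.1 mg/mL histone H1 and 10 µM ATP in 40 mM Tris pH 7.4, 10 mM MgCl2, 0.1 mg/mL BSA and 1 mM DTT, for 40 min at 30 °C. Compound was tested at 1 µM final, with 1% DMSO final. Remaining ATP was quantified by Kinase-Glo Plus luminescence, which is inversely related to kinase activity.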

Consider `COc1ccc(Nc2ncc(C)c(Nc3nc4ccccc4s3)n2)cc1`, for which the IC50 in assay [1], in assay [2], in assay [3], in assay [4] and in assay [5] was more than 50 µM in each case.

For the compound `Cc1cnc(Nc2ccc(S(C)(=O)=O)cc2)nc1Nc1nc2ccccc2s1`, the IC50 was 0.76 µM in assay [1]; 14.8 µM in assay [2]; 6.55 µM in assay [3]; 0.46 µM in assay [4]; more than 50 µM in assay [5]; 0.0378 µM in assay [6]. In addition, the inhibition in assay [7] stood at 90%.

As for `Cc1cnc(Nc2ccc(Cl)cc2)nc1Nc1nc2ccccc2s1`, the half-inhibitory concentration (IC50) in assay [1], in assay [2], in assay [3], in assay [4] and in assay [5] was more than 50 µM each time.

As for `Cc1cnc(Nc2ccc(S(N)(=O)=O)cc2)nc1Nc1nc2ccccc2s1`, the concentration for half-maximal inhibition (IC50) in assay [1] was 1.66 µM; in assay [2], 16.8 µM; in assay [3], more than 50 µM; in assay [4], 2.8 µM; in assay [5] it was more than 50 µM; in assay [6], 0.0217 µM. In assay [7], this compound displayed an inhibition of 91%.

Take `Cc1ccc2nc(Nc3nc(Nc4ccc(S(C)(=O)=O)cc4)ncc3F)sc2c1`: the half-inhibitory concentration (IC50) was 9.18 µM in assay [1]; 14.3 µM in assay [2]; more than 50 µM in assay [3]; 17.2 µM in assay [4]; more than 50 µM in assay [5].

As for `COc1ccc2nc(Nc3ccnc(Nc4ccc(S(N)(=O)=O)cc4)n3)sc2c1`, the 50% inhibitory concentration (IC50) turned out to be 1.48 µM in assay [1]; 6.24 µM in assay [2]; 11 µM in assay [3]; 1.73 µM in assay [4]; 3.03 µM in assay [5].

Regarding `COc1ccc2nc(Nc3nc(Nc4ccc(S(C)(=O)=O)cc4)ncc3F)sc2c1`, the IC50 in assay [1] worked out at 2.63 µM; in assay [2], 4.74 µM; in assay [3], 5.85 µM; in assay [4], 25.4 µM; in assay [5] it was 1.27 µM.

For `CS(=O)(=O)c1ccc(Nc2ncc(F)c(Nc3nc4ccc(Cl)cc4s3)n2)cc1`, the IC50 was 20.7 µM in assay [1]; 11.1 µM in assay [2]; more than 50 µM in assay [3]; more than 50 µM in assay [4]; more than 50 µM in assay [5].

Consider `Cc1cnc(Nc2ccc(S(C)(=O)=O)cc2)nc1Nc1nc2ccc(Cl)cc2s1`, for which the IC50 in assay [1] stood at 2.5 µM; in assay [2] it was 5.9 µM; in assay [3], 4.32 µM; in assay [4], 4.18 µM; in assay [5] it was 13.4 µM. In addition, the inhibition in assay [7] worked out at 81%.

Turning to `COc1ccc2nc(Nc3nc(Nc4ccc(S(N)(=O)=O)cc4)ncc3C)sc2c1`, the half-inhibitory concentration (IC50) in assay [1] was 7.86 µM; in assay [2], more than 50 µM; in assay [3] it was more than 50 µM; in assay [4] it was 36.7 µM; in assay [5] it was more than 50 µM.

On to `Cc1cnc(Nc2ccc(S(C)(=O)=O)cc2)nc1Nc1nc2ccc(F)cc2s1`, for which the half-inhibitory concentration (IC50) is 24 µM in assay [1]; more than 50 µM in assay [2]; 3.26 µM in assay [3]; more than 50 µM in assay [4]; more than 50 µM in assay [5].

In the case of `Cc1ccc2nc(Nc3ccnc(Nc4ccc(S(N)(=O)=O)cc4)n3)sc2c1`, the IC50 in assay [1] was 0.9 µM; in assay [2] it was 3.87 µM; in assay [3], 5.74 µM; in assay [4], 0.66 µM; in assay [5] it was 1.64 µM. In addition, in assay [7], the inhibition is 82%.

Consider `COc1ccc2nc(Nc3ccnc(Nc4ccc(S(C)(=O)=O)cc4)n3)sc2c1`, for which the half-maximal inhibitory concentration (IC50) in assay [1] is 2.27 µM; in assay [2], 32.7 µM; in assay [3], more than 50 µM; in assay [4], 4.13 µM; in assay [5], 2.7 µM.

Turning to `CS(=O)(=O)c1ccc(Nc2nccc(Nc3nc4ccc(F)cc4s3)n2)cc1`, the IC50 in assay [1] is 0.86 µM; in assay [2], 2.08 µM; in assay [3] it was more than 60 µM; in assay [4] it was 0.56 µM; in assay [5], 1.94 µM. In assay [7], this compound returned an inhibition of 89%.

Consider `Cc1ccc2nc(Nc3nc(Nc4ccc(S(N)(=O)=O)cc4)ncc3F)sc2c1`, for which the IC50 is 1.46 µM in assay [1]; 6.39 µM in assay [2]; 24.5 µM in assay [3]; 1.89 µM in assay [4]; 4.96 µM in assay [5]; 0.0214 µM in assay [6]. Besides, in assay [7], the inhibition is 92%.

Take `Cc1ccc2nc(Nc3ccnc(Nc4ccc(S(C)(=O)=O)cc4)n3)sc2c1`: the IC50 in assay [1] was 1.75 µM; in assay [2], 4.44 µM; in assay [3], more than 50 µM; in assay [4] it was 2.3 µM; in assay [5], more than 50 µM. This compound gave an inhibition in assay [7] of 77%.

With `CS(=O)(=O)c1ccc(Nc2nccc(Nc3nc4ccc(Cl)cc4s3)n2)cc1`, the IC50 in assay [1] is 1.35 µM; in assay [2], more than 50 µM; in assay [3], more than 50 µM; in assay [4], 1.4 µM; in assay [5], more than 50 µM.

In the case of `CS(=O)(=O)c1ccc(Nc2nccc(Nc3nc4ccccc4s3)n2)cc1`, the IC50 in assay [1] is 8.37 µM; in assay [2], 5.91 µM; in assay [3] it was 10.6 µM; in assay [4], 11.3 µM; in assay [5], 1.71 µM. Besides, in assay [7], the inhibition amounted to 80%.

In the case of `COc1ccc2nc(Nc3nc(Nc4ccc(S(N)(=O)=O)cc4)ncc3F)sc2c1`, the IC50 in assay [1] was 11.5 µM; in assay [2], 26.6 µM; in assay [3] it was more than 50 µM; in assay [4], 13 µM; in assay [5] it was more than 50 µM.

With `Cc1cnc(Nc2ccc(S(N)(=O)=O)cc2)nc1Nc1nc2ccc(Cl)cc2s1`, the IC50 in assay [1] turned out to be 2.52 µM; in assay [2] it was 9.42 µM; in assay [3], 8.43 µM; in assay [4], 3.73 µM; in assay [5] it was 5.4 µM. This compound also returned an inhibition in assay [7] of 90%.

As for `Cc1cnc(Nc2ccc(C(C)C)cc2)nc1Nc1nc2ccccc2s1`, the half-inhibitory concentration (IC50) in assay [1], in assay [2], in assay [3], in assay [4] and in assay [5] was more than 50 µM each time.

Turning to `Cc1cnc(Nc2ccc([N+](=O)[O-])cc2)nc1Nc1nc2ccccc2s1`, the IC50 in assay [1] is 6.33 µM; in assay [2], 22.5 µM; in assay [3] it was more than 50 µM; in assay [4], 34.3 µM; in assay [5], more than 50 µM.

As to `Cc1cnc(Nc2ccc(F)cc2)nc1Nc1nc2ccccc2s1`, the IC50 in assay [1], in assay [2], in assay [3], in assay [4] and in assay [5] was more than 50 µM each time.

As to `CS(=O)(=O)c1ccc(Nc2ncc(F)c(Nc3nc4ccc(F)cc4s3)n2)cc1`, the half-inhibitory concentration (IC50) was more than 50 µM in assay [1]; 8.9 µM in assay [2]; more than 50 µM in assay [3]; more than 50 µM in assay [4]; more than 50 µM in assay [5].

On to `Cc1cnc(Nc2ccc(N3CCCCC3)cc2)nc1Nc1nc2ccccc2s1`, for which the 50% inhibitory concentration (IC50) in assay [1] was 18.7 µM; in assay [2], 37.2 µM; in assay [3] it was more than 50 µM; in assay [4], 4.34 µM; in assay [5] it was more than 50 µM.

Regarding `NS(=O)(=O)c1ccc(Nc2nccc(Nc3nc4ccccc4s3)n2)cc1`, the IC50 in assay [1] was 5.17 µM; in assay [2], 5 µM; in assay [3] it was 15.3 µM; in assay [4], 2.06 µM; in assay [5], 3.1 µM. In assay [7], this compound yielded an inhibition of 84%.

As to `Cc1ccc2nc(Nc3nc(Nc4ccc(S(N)(=O)=O)cc4)ncc3C)sc2c1`, the IC50 in assay [1] was 3.87 µM; in assay [2] it was 9.08 µM; in assay [3], more than 50 µM; in assay [4] it was 3.28 µM; in assay [5], 2.71 µM.

In the case of `Cc1cnc(Nc2cccc(F)c2)nc1Nc1nc2ccccc2s1`, the half-inhibitory concentration (IC50) in assay [1] was 27.8 µM; in assay [2] it was more than 50 µM; in assay [3] it was more than 50 µM; in assay [4], 16.3 µM; in assay [5], more than 50 µM.

Regarding `COc1cccc(Nc2ncc(C)c(Nc3nc4ccccc4s3)n2)c1`, the IC50 in assay [1], in assay [2], in assay [3], in assay [4] and in assay [5] was more than 50 µM in each case.

For `NS(=O)(=O)c1ccc(Nc2ncc(F)c(Nc3nc4ccc(Cl)cc4s3)n2)cc1`, the IC50 in assay [1] came to 8.62 µM; in assay [2], 2.79 µM; in assay [3], 8.34 µM; in assay [4], 8.77 µM; in assay [5], 1.43 µM.

Turning to `Cc1ncc(-c2ccnc(Nc3ccc(S(C)(=O)=O)cc3)n2)n1C(C)C` [AZD-5438], the IC50 in assay [1] turned out to be 0.47 µM; in assay [2], 7.2 µM; in assay [3] it was 10.7 µM; in assay [4], 0.73 µM; in assay [5], 0.36 µM.

For `Cc1cnc(Nc2ccc(S(N)(=O)=O)cc2)nc1Nc1nc2ccc(F)cc2s1`, the IC50 in assay [1] is 2.01 µM; in assay [2], 7.58 µM; in assay [3], more than 50 µM; in assay [4], 3.46 µM; in assay [5] it was 6.98 µM.
